# Bioassay records as filed in PubChem.
# Many of the other results were omitted from the sample, so hits are more common in it than they were.
# INS-1E rescue – preserves ATP levels in cytokine-treated INS-1E cells. actives 0.1% (n = 20,000). protection from cytokine-induced ATP loss, % at 10 µM. INS-1E cytokine-induced death, ATP luminescence, 48 h; normalised: neutral wells 0, positive control 100;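 active means mean replicate protection from cytokine-induced ATP loss at least 50% and at least 75% of replicates each reaching 50%; inconclusive means meets only one of the two criteria, mean or replicate share; inactive means fails both the mean and replicate share criteria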
#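 Assay system – rat INS-1E insulinoma cell line · Quantity – 8000 cells per well · Buffer or medium – RPMI without phenol red, 5% FBS · Schedule – 48 h co-treatment, 10 min post-lysis read · Technique – luminescent ATP assay (CellTiter-Glo)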
# T cruzi HTS – inhibitors of intracellular Trypanosoma cruzi; activity score (inhibition), % at 5.01 µM; intracellular Trypanosoma cruzi in host cells, plate reader; actives 4.9% (n = 22,000); in the data active means activity score above about 55%; inconclusive means no clear call, values can overlap the other calls;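 further: parasites and compound incubated about four days before reading; 0% = median of neutral control wells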
# A1 apoptosis 2 – blocks A1, raising caspase activity; caspase activation, % (test concentration not listed); 24,000 tested, under 10 active; MEF A1-2A-BIM cells, caspase-Glo luminescence, 3 h; percent of clofoctol response, DMSO zero; in the data active means caspase activation above about 5.9%; inconclusive means no clear call, values can overlap the other calls; inactive means below about 2.2%
#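 System: mouse embryonic fibroblasts co-expressing A1 and BIM (A1-2A-BIM), primed for A1 dependence; amount: 2500 cells/well; doses: 50 nL pinned compound; schedule: cells settled overnight, compound exposure 3 h at 37 °C, 5% CO2; detection: Caspase-Glo 3/7 luminescence, 1 h at room temperature; read-out: Caspase-3/7 activation, seen as rise in luminescence signal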
# * marks the source's active call; other numbers are inactive results; ? = inconclusive; / = not tested or not shown.
SMILES,INS-1E rescue,T cruzi HTS,A1 apoptosis 2
C[C@@H]1CN([C@@H](C)CO)C(=O)Cc2cc(NC(=O)C3CCCCC3)ccc2O[C@@H]1CN(C)Cc1ccc(C(F)(F)F)cc1,-10.5,44.1,-0.5
CO[C@H]1O[C@H](CO)[C@@H](OC(=O)CCc2ccccc2)[C@H](OC(=O)c2cc3ccccc3[nH]2)[C@H]1OC(=O)c1cc2ccccc2[nH]1,/,/,0.3
O=C(CCCCCC(=O)Nc1ccccc1O)N/N=C/c1ccc(O)cc1,5.9,-2.8,0.6
O=C(CCCCCCC(=O)N/N=C/c1ccc(O)cc1)NO,/,/,-1.6
C[C@@H]1CN([C@@H](C)CO)C(=O)c2cccc(NC(=O)NC3CCCCC3)c2O[C@H]1CN(C)Cc1ccc(Cl)c(Cl)c1,-4.7,62.4*,/
COc1ccc(CN(C)C[C@@H]2Oc3ccc(NC(=O)Nc4ccc(C(F)(F)F)cc4)cc3CC(=O)N([C@@H](C)CO)C[C@@H]2C)cc1,-24.7,3.8,-0.8
Cc1ccc(S(=O)(=O)N2CCC[C@H]2CN=[N+]=[N-])cc1,/,/,1.2
O=C(CCCCC(=O)N/N=C/c1c(F)c(F)c(F)c(F)c1F)NO,0.4,16.9,0.2
O=C(N/N=C/c1cccc(Oc2ccccc2)c1)c1ccccn1,10.1,5.6,/
COc1ccc(S(=O)(=O)N(C)C[C@@H]2OCCCC[C@@H](C)Oc3ccc(NC(=O)Nc4ccc(C(F)(F)F)cc4)cc3C(=O)N([C@H](C)CO)C[C@@H]2C)cc1,-10.8,64.6*,/
O=C(Nc1ccccc1)C1=C[C@H](c2ccc3c(c2)Cc2ccccc2-3)C[C@H](OCc2ccc(CO)cc2)O1,/,/,-1.6
C[C@@H]1CN([C@@H](C)CO)C(=O)Cc2cc(NS(=O)(=O)c3ccc(Cl)cc3)ccc2O[C@@H]1CN(C)S(=O)(=O)c1ccc(Cl)cc1,-5.0,67.0*,/
O=C(O)CCCCCC(=O)N/N=C/c1c(O)ccc2ccccc12,11.2,-9.1,-0.7
O=C(N/N=C/c1cc(O)ccc1O)c1ccccn1,-6.7,10.3,-12.4
C[C@@H]1CN([C@@H](C)CO)C(=O)c2cccc(NC(=O)c3nc4ccccc4s3)c2O[C@@H]1CN(C)C(=O)Nc1ccc2c(c1)OCO2,-14.0,9.7,-1.1
COc1ccc(S(=O)(=O)Nc2cccc3c2O[C@H](CN(C)C(=O)Nc2ccc(F)cc2)[C@@H](C)CN([C@H](C)CO)C3=O)cc1,-1.8,5.6,/
O=C1N(CCS(=O)(=O)c2ccccc2)Cc2ccccc2[C@@H]2OC(c3ccc(OCCCO)cc3)=N[C@]12Cc1ccccc1,/,/,-1.0
C[C@@H]1CN([C@H](C)CO)C(=O)Cc2cc(NC(=O)Nc3cccc4ccccc34)ccc2O[C@H]1CN(C)CC1CCCCC1,0.7,68.5*,/
C[C@@H]1CN([C@@H](C)CO)C(=O)Cc2cc(NC(=O)Cc3cn(C)c4ccccc34)ccc2O[C@@H]1CN(C)Cc1ccc(Cl)c(Cl)c1,-45.8,69.0*,/
C[C@@H]1CN([C@@H](C)CO)C(=O)Cc2cc(NC(=O)Nc3ccc(C(F)(F)F)cc3)ccc2O[C@@H]1CN(C)Cc1ccc(C(F)(F)F)cc1,-18.8,64.3*,/
C[C@H](CO)N1C[C@H](C)[C@H](CN(C)Cc2ccc(Cl)c(Cl)c2)Oc2c(NC(=O)c3nc4ccccc4s3)cccc2C1=O,-40.8,60.5*,-0.8
Cc1noc(C)c1S(=O)(=O)N(C)C[C@H]1OCCCC[C@@H](C)Oc2ccc(NC(=O)Nc3ccc(C(F)(F)F)cc3)cc2C(=O)N([C@H](C)CO)C[C@@H]1C,-23.1,69.6*,2.2
C[C@@H]1CN([C@@H](C)CO)C(=O)c2cccc(NC(=O)C3CCCCC3)c2O[C@@H]1CN(C)Cc1ccc(Oc2ccccc2)cc1,-65.3,16.9,/
O=C(CCCCCCC(=O)N/N=C\c1cccc(Br)c1)NO,68.1*,-21.1,/
C[C@@H]1CCCCO[C@@H](CN(C)S(=O)(=O)c2ccccc2)[C@@H](C)CN([C@H](C)CO)C(=O)c2cc(NC(=O)Nc3ccc(C(F)(F)F)cc3)ccc2O1,-12.9,68.6*,-0.1
SMILES,INS-1E rescue,T cruzi HTS,A1 apoptosis 2
C[C@@H]1CN([C@H](C)CO)C(=O)c2cccc(NS(=O)(=O)c3cccs3)c2O[C@@H]1CN(C)C(=O)Nc1ccc(C(F)(F)F)cc1,-34.8,71.2*,0.9
C[C@@H]1CN([C@H](C)CO)C(=O)c2cc(NC(=O)Nc3cccc4ccccc34)ccc2O[C@@H]1CN(C)Cc1ccc(C(F)(F)F)cc1,-11.2,74.8*,0.0
C[C@@H]1CN([C@H](C)CO)C(=O)Cc2cc(NC(=O)Nc3ccc4c(c3)OCO4)ccc2O[C@H]1CN(C)Cc1ccc(C(=O)Nc2ccccc2N)cc1,/,/,-0.5
COc1ccc(S(=O)(=O)N(C)C[C@@H]2Oc3ccc(NS(=O)(=O)c4ccc(C)cc4)cc3CC(=O)N([C@@H](C)CO)C[C@@H]2C)cc1,9.1,-4.3,/
C[C@@H]1CN([C@@H](C)CO)C(=O)Cc2cc(NC(=O)Cc3cn(C)c4ccccc34)ccc2O[C@H]1CN(C)Cc1ccc(Cl)c(Cl)c1,/,/,-1.0
Cc1noc(C)c1S(=O)(=O)Nc1ccc2c(c1)CC(=O)N([C@H](C)CO)C[C@H](C)[C@@H](CN(C)Cc1ccc(C(=O)Nc3ccccc3N)cc1)O2,/,/,-0.5
C[C@@H]1CN([C@@H](C)CO)C(=O)c2cccc(NC(=O)Nc3ccc4c(c3)OCO4)c2O[C@@H]1CN(C)Cc1ccc(Oc2ccccc2)cc1,-31.0,73.1*,/
C[C@@H]1CN([C@H](C)CO)C(=O)c2cccc(NC(=O)Nc3ccc4c(c3)OCO4)c2O[C@@H]1CN(C)Cc1ccc(Oc2ccccc2)cc1,-9.4,4.2,/
C[C@H]1CN([C@@H](C)CO)C(=O)c2cccc(NC(=O)c3nc4ccccc4s3)c2O[C@H]1CN(C)Cc1ccc(Cl)c(Cl)c1,-7.6,?,/
C[C@@H]1CN([C@@H](C)CO)C(=O)c2cc(NC(=O)Nc3ccc(C(F)(F)F)cc3)ccc2O[C@H]1CN(C)S(=O)(=O)c1ccc(F)cc1,1.2,31.9,-0.2
C=CCOc1ccccc1/C=N/NC(=O)c1ccccc1O,11.8,-5.0,-1.9
C[C@H](CO)N1C[C@H](C)[C@H](CN(C)C(=O)NC2CCCCC2)Oc2ncc(C#Cc3ccc(F)cc3)cc2C1=O,-19.1,33.5,2.4
Cc1ccc(S(=O)(=O)N(C)C[C@H]2Oc3ccc(NC(=O)Nc4ccc(C(F)(F)F)cc4)cc3CC(=O)N([C@@H](C)CO)C[C@H]2C)cc1,-35.9,57.8*,1.2
C=CCNC(=O)[C@H]1[C@@H]2C(=O)O[C@@H](c3ccccc3)[C@@H](c3ccccc3)N2[C@@H](c2ccc(OCCO)cc2)[C@]12C(=O)N(C(=O)OCCOC)c1ccc(C#CC3=CCCCC3)cc12,/,/,-1.1
O=C(CCCCCCC(=O)Nc1ccccc1O)N/N=C/C1=CCCCC1,0.4,-7.3,-2.3
COc1cc(CO)ccc1OC(C)=O,/,/,1.3
CC(C)(C)OC(=O)NC1(/C=N/NC(=O)c2cccc(C(=O)NO)c2)CCCC1,-12.5,-8.8,/
